Source: PubChem BioAssay (several laboratories)
The list is not random: actives were taken first. Their share in the collection is about 4.7%.
SKN-1 block: C. elegans SKN-1 inhibition; 360,000 compounds, 0.49% hits; AID 624304; C. elegans VP596 Pgst-4::GFP/RFP ratio, acrylamide-induced, 24 h; inhibition, % at 21.8 µM;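 active means interference check ratio from 0.5 to 1.5 plus GFP to RFP signal ratio inhibition reaching or exceeding a fixed threshold, cut at about 30% in these data, passing the limit was not always enough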
NR3A LBD binder: modulates the human NR3A ligand-binding domain; NR3A LBD differential scanning fluorimetry, Tm shift; 0% = protein alone, 100% = glycine-bound protein; Tm shift relative to glycine control, % at 25 µM; 340,000 compounds, 2.5% hits; AID 1259313;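 active means melting temperature shift of at least 10% of the positive control shift, at one fixed dose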
ADAM17 inh: inhibitors of human ADAM17 | inhibition, % at 6.95 µM | AID 720648 | P78536 | recombinant ADAM17, EDANS/DABCYL FRET peptide cleavage | 370,000 compounds, 0.83% hits;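 active means inhibition above the mean of compounds lying between control limits plus 3 SD, set per campaign, cut at about 8.5% in these data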
Target sequence (P78536 215-824 limits assumed): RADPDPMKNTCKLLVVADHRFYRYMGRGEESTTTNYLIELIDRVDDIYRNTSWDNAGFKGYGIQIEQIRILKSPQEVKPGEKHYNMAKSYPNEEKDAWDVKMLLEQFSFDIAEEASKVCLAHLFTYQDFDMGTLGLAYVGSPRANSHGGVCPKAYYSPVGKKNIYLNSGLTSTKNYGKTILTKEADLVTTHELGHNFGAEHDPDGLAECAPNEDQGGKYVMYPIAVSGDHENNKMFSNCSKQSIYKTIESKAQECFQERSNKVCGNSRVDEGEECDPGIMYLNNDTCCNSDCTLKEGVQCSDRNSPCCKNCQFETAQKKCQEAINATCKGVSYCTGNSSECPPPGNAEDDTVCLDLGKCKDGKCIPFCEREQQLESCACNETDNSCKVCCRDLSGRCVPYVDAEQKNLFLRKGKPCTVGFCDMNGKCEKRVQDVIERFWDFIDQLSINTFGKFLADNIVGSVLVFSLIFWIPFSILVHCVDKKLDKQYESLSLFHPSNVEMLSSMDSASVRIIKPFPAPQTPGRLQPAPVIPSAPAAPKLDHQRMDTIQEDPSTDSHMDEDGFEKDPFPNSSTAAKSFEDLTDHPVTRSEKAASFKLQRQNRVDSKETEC
MT1-MMP act inh: MT1-MMP (human) activation inhibition; P50281; HT1080 RFP-PRO-GFP cells, GFP/RFP ratio fluorescence, overnight; percent of plate control window, DMSO zero; GFP/RFP ratio change, % at 20 µM; 360,000 compounds, 0.061% hits; AID 651647;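 active means GFP/RFP ratio change of at least 30% with cell ATP level not reduced by more than half and red fluorescence within 50% of control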
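Assay system: HT1080 RFP-PRO-GFP cells | Dosing: 20 µM single dose, 1% DMSO | Incubation: Cells overnight before dosing, compound overnight, 37 °C, 5% CO2 | Evaluation: GFP/RFP fluorescence ratio | Control set: DMSO-only wells and HT1080 RFP-L50D-GFP cell wells as references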
MPTP inh: inhibitors of mitochondrial permeability transition pore; 360,000 compounds, 1.4% hits; isolated mouse mitochondria, Ca2+ swelling absorbance, 30 min; inhibition, % at 10 µM;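 active means inhibition of 50% or more, scaled per plate between neutral and stimulator controls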
ADAM10 inh: inhibitors of human ADAM10. recombinant ADAM10, EDANS/DABCYL FRET peptide cleavage, 3 h. inhibition, % at 7 µM. O14672. 370,000 compounds, 0.62% hits;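 active means inhibition above a per-campaign cutoff equal to the mean of compounds falling between control-based bounds plus 3 SD, cut at about 20% in these data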
Hits are given with their value; i = inactive; nt = not tested or not shown.

SMILES	SKN-1 block	NR3A LBD binder	ADAM17 inh	MT1-MMP act inh	MPTP inh	ADAM10 inh
CCO[C@H]1OC(C(=O)N2CCN(C)CC2)=C[C@@H](c2csc3ccccc23)[C@@H]1CCCO	i	i	i	i	i	i
O=[N+]([O-])c1ccc(Oc2ccc(F)cc2)c2ccncc12	36	i	i	i	i	i
CCCCNC(=O)Nc1ccccn1	i	12	i	i	i	i
CCOc1ccc(NC(=O)c2cc3cc4ccc(OC)cc4nc3o2)cc1	i	13.1	i	i	i	i
Fc1ccc2cnc(-c3ccsc3)cc2c1	nt	nt	i	nt	nt	i
Cc1onc(-c2ccccc2)c1C(=O)NC(CC(=O)O)c1ccc(OC(C)C)cc1 (centres undefined)	i	i	i	i	i	i
CCCCn1c(SCC(=O)N2CCc3ccccc32)nnc1-c1ccncc1	i	i	i	i	i	i
CC1CCN(S(=O)(=O)c2ccc(NC(=O)c3ccncc3)cc2)CC1	i	12	i	i	i	i
COc1ccc2c(c1)sc1nc(-c3ccccc3)cn12	37.2	20.3	i	i	i	i
O=C(NCc1ccncc1)C(=O)N/N=C/c1ccccc1OCc1ccccc1	i	i	i	i	i	i
CC(=O)Nc1ccc(S(=O)(=O)NC2CC(=O)N(c3ccc4c(c3)OCCO4)C2)cc1 (centres undefined)	i	16.8	i	i	i	i
O=C(O)c1ccc(CSc2nc(-c3ccc(Cl)cc3)cc(C(F)(F)F)n2)cc1	i	38.2	i	nt	i	i
CCCNC(=S)N1CCN(c2nc(-c3cccc(OC)c3)cs2)CC1	i	i	i	i	i	i
CCCc1nnc(SCC(=O)N2CCCC2)n1CC1CCCO1 (centres undefined)	i	i	i	i	i	i
COc1ccc(/C(N)=N/OC(=O)c2ccc(Br)o2)cc1	i	14	i	i	i	i
CCOc1ccc(N=Cc2ccc(N(C)C)cc2)c(O)c1	50.6	nt	nt	i	i	nt
O=C(Nc1ccc(F)cc1)Nc1cc(S(=O)(=O)N2CCOCC2)ccc1N1CCCC1	i	i	i	i	i	i
O=C(N/N=C/c1c(Cl)[nH]c2ccccc12)c1ccc2c(c1)OCCO2	i	17.7	i	i	i	i
Clc1ccc(-c2nnc(-c3cccnc3)o2)cc1	40.5	i	i	i	i	i
CC12COC3(C(=O)Nc4ccc(Cl)cc4)CC1CCC32C (centres undefined)	i	i	i	i	i	i
Cc1nn2cc(-c3ccc(Cl)cc3)nc2s1	45.1	i	i	i	i	i
C[C@@H]1CN([C@@H](C)CO)C(=O)c2cccc(NC(=O)C3CCCCC3)c2O[C@@H]1CN(C)C(=O)NC1CCCCC1	i	i	i	i	i	i
CCCCNC(=O)Nc1ccccc1C(=O)NCCC	i	i	i	i	i	i
Cc1ccc(C(=O)N/N=C/c2cc(C)n(-c3ccc(Br)cc3)c2C)cc1[N+](=O)[O-]	i	14	i	i	i	i
CC(NC(=O)c1ccc(N(C)C)cc1)c1ccc(F)cc1 (centres undefined)	i	i	i	i	i	i
SMILES	SKN-1 block	NR3A LBD binder	ADAM17 inh	MT1-MMP act inh	MPTP inh	ADAM10 inh
O=c1c(/C=N/Nc2ccccc2)c(Sc2nnnn2-c2ccccc2)nc2ccccn12	35.8	15.8	i	i	i	i
COc1cc(NC(=O)COc2ccccc2)ccc1NC(=O)c1ccco1	i	i	i	i	i	i
CCCCNC(=O)Nc1ccc(Br)cn1	i	i	i	i	i	i
COc1ccc(CC(=O)Nc2ccc(S(=O)(=O)N3CCOCC3)cc2)cc1	i	i	i	i	i	i
Cc1nc2n(c(=O)c1CCN1CCC(c3noc4cc(F)ccc34)CC1)CCCC2	i	10	i	i	i	i
O=C(O)CC1SC(=Nc2ccc(O)cc2)NC1=O (centres undefined)	i	i	i	i	i	i
Cc1ccc2c(c1)c1c3n2CCN(C(=O)Cn2c(-c4ccccc4)noc2=O)C3CCC1 (centres undefined)	i	i	i	i	i	i
